We go through two compounds from ChEMBL document CHEMBL3526029, “Disposition and metabolism of GSK2251052 in humans: a novel boron-containing antibiotic” (Drug Metab Dispos, 2013).

The subject of data set [1] is Plasma. Kind of data set: AUC (0 to t) in plasma of healthy human treated with [14C]GSK2251052 at 1500 mg, iv infusion for 1 hr as single dose. Format: ADME, organism-based. To be noted: in vivo. The method in brief:
(§1)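 Six fasted healthy men received 1500 mg [14C]GSK2251052 as a 1-h constant-rate i.v. infusion. K2EDTA plasma was sampled from predose to 72 h, with profiling samples added at 96, 144 and 336 h. Parent and M3 were measured by validated LC/MS/MS after methanol/formic acid precipitation with stable-label internal standards (range 5–10,000 ng/ml). Noncompartmental analysis used actual times, linear-up/log-down trapezoids and CL = dose/AUC(0-∞).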

The test system of data set [2] is Plasma. Kind of data set: AUC (0 to infinity) in plasma of healthy human treated with [14C]GSK2251052 at 1500 mg, iv infusion for 1 hr as single dose. Format: ADME, organism-based. Also noted: dose 1500 mg, route intravenous, time infinity. To be noted: in vivo. The essentials: as §1
The subject of data set [3] is Plasma. Kind of data set: Cmax in plasma of healthy human treated with [14C]GSK2251052 at 1500 mg, iv infusion for 1 hr as single dose. Particulars: in vivo. Also noted: dose 1500 mg, route intravenous. Format: ADME, organism-based. The essentials:
as §1

In data set [4] the test system is Plasma. Kind of data set: Half life in plasma of healthy human treated with [14C]GSK2251052 at 1500 mg, iv infusion for 1 hr as single dose. Format: ADME, organism-based. Particulars: in vivo. The essentials: (§2)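 Healthy men got a single 1500 mg [14C] dose by 1 h i.v. infusion. K2EDTA blood was sampled up to 336 h. Radioactivity in blood and plasma was measured by LSC, with AMS for plasma below LLQ. Parent and M3 were measured by LC/MS/MS (5–10,000 ng/ml range). Noncompartmental analysis used actual times, with t1/2 = ln2/λz and Tmax observed directly, timed from infusion start.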

The test system of data set [5] is Plasma. Kind of data set: Tmax in plasma of healthy human treated with [14C]GSK2251052 at 1500 mg, iv infusion for 1 hr as single dose. Format: ADME, organism-based. To be noted: in vivo. The method in brief:
as §2

Data set [6] in a line: Drug recovery in cynomolgus monkey liver S9 fraction at pH 7.4 treated with [14C]GSK2251052 at 500 uM after 3 hrs by liquid scintillation counting in presence of NAD+. Format: ADME, subcellular, Macaca fascicularis. To be noted: s9, pH 7.4, 3 h.
Data set [7] is described as follows: Drug recovery in cynomolgus monkey liver S9 fraction at pH 8.4 treated with [14C]GSK2251052 at 500 uM after 3 hrs by liquid scintillation counting in presence of NAD+. Format: ADME, subcellular, Macaca fascicularis. Particulars: s9, pH 8.4, 3 h.
Data set [8] in a line: Drug recovery in cynomolgus monkey liver S9 fraction at pH 8.8 treated with [14C]GSK2251052 at 500 uM after 3 hrs by liquid scintillation counting in presence of NAD+. Format: ADME, subcellular, Macaca fascicularis. Particulars: s9, pH 8.8, 3 h.
Data set [9] in a line: Drug recovery in cynomolgus monkey liver cytosol at pH 7.4 treated with [14C]GSK2251052 at 500 uM after 3 hrs by liquid scintillation counting in presence of NAD+. Format: ADME, Macaca fascicularis. To be noted: pH 7.4, 3 h.
Data set [10] is described as follows: Drug recovery in cynomolgus monkey liver cytosol at pH 8.4 treated with in presence of NAD+ [14C]GSK2251052 at 500 uM after 3 hrs by liquid scintillation counting. Format: ADME, Macaca fascicularis. Particulars: pH 8.4, 3 h.
Data set [11] can be described thus: Drug recovery in cynomolgus monkey liver microsomes at pH 7.4 treated with [14C]GSK2251052 at 500 uM after 3 hrs by liquid scintillation counting in presence of NAD+. Format: ADME, Macaca fascicularis. To be noted: pH 7.4, 3 h. In general terms: Liver microsomes are vesicles of endoplasmic reticulum, rich in cytochrome P450 enzymes.
Data set [12] is described as follows: Drug recovery in healthy human urine treated with [14C]GSK2251052 at 1500 mg, iv infusion for 1 hr as single dose after 120 to 336 hrs by HPLC method. To be noted: in vivo. Format: ADME, organism-based. The essentials:
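Urine pooled by weight per subject over 0–120 h; 120–336 h pools from all subjects combined into one composite. Centrifuged at ~21,000g, then supernatant profiled by HPLC (Atlantis T3, ammonium acetate pH 4.5/methanol, 30°C) with radiochemical detection plus MS identification. Results are % of dose, corrected for centrifugation recovery measured by triplicate LSC.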

The nature of data set [13]: Drug recovery in healthy human feces treated with [14C]GSK2251052 at 1500 mg, iv infusion for 1 hr as single dose after 120 hrs by HPLC method. Format: ADME, organism-based. To be noted: in vivo. The essentials:
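Feces pooled over 0–120 h per subject by sample weight. About 1 g homogenate extracted twice with 4 volumes of acetonitrile:methanol:water:formic acid (50:25:25:1) under 20 min sonication. Extracts dried and reconstituted in water:methanol 90:10. Profiled by HPLC (Atlantis T3, ammonium acetate pH 4.5/methanol, 30°C) with fraction radiocounting and Orbitrap MS. Results given as % of dose, corrected for extraction recovery.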

Data set [14] can be described thus: Drug metabolism in human liver cytosol assessed as ADH-mediated compound formation treated with GSK2251052 at 50 to 500 uM by spectrophotometry in presence of NAD+. Format: ADME. Particulars: TDE = time-dependent effect.
A short description of data set [15]: Drug metabolism assessed as purified ADH (unknown origin)-mediated compound formation treated with GSK2251052 at 50 to 500 uM by spectrophotometry in presence of NAD+. Format: ADME. To be noted: human, TDE = time-dependent effect.
In another data set the test system is Liver cytosol. Kind of data set: Drug metabolism in human liver cytosol assessed as compound formation treated with GSK2251052 at 50 to 500 uM after 3 hrs by spectrophotometry in presence of NAD+ and ADH inhibitor 4-MP. Format: ADME.
The nature of data set [16]: Drug recovery in healthy human feces treated with [14C]GSK2251052 at 1500 mg, iv infusion for 1 hr as single dose after 0 to 120 hrs by HPLC method. Particulars: in vivo.

Broadly, the AUC is concentration integrated over time. As usually defined, the Cmax is the highest concentration seen after dosing. By Tmax is commonly meant the time from dosing to the highest level.

The compound `Cl.NC[C@H]1OB(O)c2c(OCCC(=O)O)cccc21` registered an AUCt with Plasma [1] of 101 µg·h/mL. Further, in the data set with Plasma [2], the AUC came to 103 µg·h/mL. Moreover, the Cmax in the data set on Plasma [3] was determined as 1770 ng/mL. In addition, in the data set with Plasma [4], the t1/2 was determined as 77.3 h. For the same compound, the Tmax in the data set on Plasma [5] was 7 h. For the same compound, the Drug recovery in [6] was found to be 7.7%; in data set [7] it was 6.7%; in data set [8], 4.3%; in data set [9], 1.7%; in data set [10] it was 0.9%; in data set [11], 2.5%. Further, the Drug recovery in data set [12] (in the assay text read “0 to 120 hrs” for “120 to 336 hrs”) was 43.8%; in [13] it was 3.3%; in data set [16], 3.3%. The Drug metabolism entry in data set [14] is “tde”; in data set [15], “tde”; in the data set on Liver cytosol it was “metabolite_not_detected”.

Consider `CC(=O)NC[C@H]1OB(O)c2c(OCCC(=O)O)cccc21`, for which, in data set [12] (BLD = below limit of detection), the Drug recovery result is “BLD”.
